Reference: ChEMBL document CHEMBL4513216, “Probing the Open Global Health Chemical Diversity Library for Multistage-Active Starting Points for Next-Generation Antimalarials” (ACS Infect Dis, 2020)

Experiment: Toxicity liver stage against HepG2, at 10uM
Format: cell-based
Design: test concentration 10 uM, cell line HepG2-A16-CD81EGFP
Conditions: human, HepG2-A16-CD81EGFP cells; read-out: INHIBITION
In short: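 Uninfected HepG2-A16-CD81EGFP cells, 3 × 10^3 per well, 1536-well, plated on prespotted compound at 10 μM final, parasite-free screening media added to match infected plates; puromycin 10 μM positive, DMSO 0.5% negative; run in parallel with 48 h PbLuc assay at 37 °C, 5% CO2; viability by CellTiter-Glo luminescence, normalized to controls.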

Compared with `CCOCC1CCN(C(=O)Nc2ccc3c(c2)CCCN3C)C1` (stereo unspecified), `CNC(=O)[C@@H](c1ccccc1OC)N1CCC[C@H]1C(=O)N1CCC1` is lower in cytotoxicity at 10 µM: 10.1% for the first, 1.44% for the second.

Going from `CSc1ccc(NCc2csc(C)n2)cc1F` to `CC(NC(=O)Cn1ccc(=O)n(C)c1=O)c1cc(F)ccc1F` (stereo unspecified), the cytotoxicity at 10 µM rises from -6.54% to -4.64%.

Going from `CCC(=O)N1CSCC1C(=O)Nc1ccccc1-c1cccs1` (stereo unspecified) to `CC(NC(=O)c1cccs1)C(=O)Nc1cccnc1N1CCCCC1` (stereo unspecified), the cytotoxicity at 10 µM falls from -3.8% to -8.94%.

Compared with `NC(=O)C1CCCCN1C(=O)c1ccc(Br)s1` (stereo unspecified), `CNc1nc(C)c(C(=O)N2CCCCC2CCc2ccc(O)cc2)s1` (stereo unspecified) is higher in cytotoxicity at 10 µM: -6.38% for the first, 0.126% for the second.

First: OC1CCN(c2ccc(CNc3nc4ccccc4o3)cc2F)CC1
Second: COc1ccccc1C(=O)N1CCC(Nc2ccc(C)nn2)CC1
The cytotoxicity at 10 µM of the first is higher: 0.833% for the first, -4.05% for the second.

Compared with `Cc1nc2ccc(C(=O)N(CCC#N)CCC#N)cc2nc1C`, `COc1ccc(C(=O)N(C)Cc2nnc3ccccn23)cc1` is higher in cytotoxicity at 10 µM: -12.8% for the first, 3.45% for the second.

Going from `CC(C)C1CN(C(=O)c2ccn(C)c(=O)c2)c2ccccc2N1` (stereo unspecified) to `CC(=O)N[C@@H](C)C(=O)NCc1cccnc1Oc1ccccc1F`, the cytotoxicity at 10 µM rises from -6.01% to -3.53%.

Going from `CCOc1ncccc1C(=O)N1CC=C(c2ccc(O)cc2)CC1` to `COc1ccccc1CC(=O)N1CCC(OCc2cccnc2)CC1`, the cytotoxicity at 10 µM falls from 8.02% to 4.87%.

First: CN1CC(C(=O)NC2(c3cccc(F)c3)CCOCC2)CC1=O (stereo unspecified)
Second: CN1CC(C(=O)NCc2cccnc2-n2cccn2)CC1=O (stereo unspecified)
The cytotoxicity at 10 µM of the first is higher: 15.6% for the first, -6.18% for the second.

Going from `Cc1n[nH]cc1CNC(C(=O)N1CCOCC1)c1ccccc1` (stereo unspecified) to `CN1CCC(N(CCc2ccccc2)C(=O)COCC2CCCO2)CC1` (stereo unspecified), the cytotoxicity at 10 µM falls from 7.57% to -148%.

First: CC(C)CNC(=O)c1ccc(NC(=O)NC(C)C)cc1Cl
Second: Cc1cccc(OC2CCN(C(=O)CNC(=O)N(C)C)CC2)c1
The cytotoxicity at 10 µM of the first is higher: 5.92% for the first, -0.951% for the second.

First: O=C1C(n2nnc(-c3ccsc3)n2)CCN1CC(F)(F)F (stereo unspecified)
Second: CN(Cc1cccc(C(N)=O)c1)CC1CCCN1c1cccnn1 (stereo unspecified)
The cytotoxicity at 10 µM of the first is higher: 0.519% for the first, -9.75% for the second.

First: Cc1cc(N2CCCC(OC(=O)CCc3cnn(C)c3)C2)nc(C)n1 (stereo unspecified)
Second: Cc1cc(N2CCCC(O)CC2)n2nc(C)c(C)c2n1 (stereo unspecified)
The cytotoxicity at 10 µM of the first is lower: 0.127% for the first, 7.46% for the second.

Compared with `CCN(CC)c1ccc(CNC(=O)C2(C)CCOCC2)cc1F`, `O=C(NCCc1nnc2n1CCC2)NCC1(c2cccc(F)c2)CC1` is lower in cytotoxicity at 10 µM: -4.08% for the first, -7.94% for the second.

Compared with `O=C(Cc1ccc2c(c1)CCO2)N1CCCCC1Cn1cccn1` (stereo unspecified), `Cc1ccc2c(n1)N(CC1CC1)CCN(C(=O)c1ccncc1F)C2` is higher in cytotoxicity at 10 µM: -12.8% for the first, -0.182% for the second.

Compared with `CCOC(CC)C(=O)NCCC(=O)N1CCN(c2ccccn2)CC1` (stereo unspecified), `CCOCC(O)CN1CCN(C(=O)c2cc(C)ccc2OC)CC1` (stereo unspecified) is higher in cytotoxicity at 10 µM: -7.4% for the first, 5.35% for the second.

First: CN(Cc1cncnc1)[C@H]1CN(C(=O)c2ccco2)[C@@H]2CCCO[C@@H]21
Second: CC1c2ncc(COc3cccnc3)n2CCN1C(=O)Cc1ccco1 (stereo unspecified)
The cytotoxicity at 10 µM of the first is lower: -101% for the first, -5.13% for the second.

Going from `CCc1nc(N)nc(N2CCCC3(CN(C)C(=O)O3)C2)c1C` (stereo unspecified) to `CCc1nc(CN2CCN(C(=O)c3cc(C)no3)CC2)cs1`, the cytotoxicity at 10 µM rises from -138% to -21.8%.

First: Cc1c(CNCC(C)Oc2cccnc2)c2ccccc2n1CC(N)=O (stereo unspecified)
Second: Cc1cc(C(=O)N2CCC3(CC2)CC(c2cccnc2)C(=O)N3C)no1 (stereo unspecified)
The cytotoxicity at 10 µM of the first is lower: -141% for the first, 1.48% for the second.

Going from `Cc1cc(C)c2c(N(C)CC3CCOC3)ncnc2n1` (stereo unspecified) to `CCc1nnc(CN2CCc3cnc(C)nc3C2)o1`, the cytotoxicity at 10 µM rises from -146% to -4.04%.

Compared with `COc1ccc(-c2noc(C3CC(C(C)C)=NO3)n2)cc1` (stereo unspecified), `Cc1cnn(CCNCc2nnc(-c3ccc(F)cc3)o2)c1` is lower in cytotoxicity at 10 µM: -6.64% for the first, -43.9% for the second.

First: CC(C)c1ccn(C2(C(=O)O)CCN(c3ccncc3F)CC2)n1
Second: CNC(=O)CN1CCCC12CCN(C(=O)c1ccccc1F)CC2
The cytotoxicity at 10 µM of the first is lower: -0.679% for the first, 1.58% for the second.

Compared with `CC(C)[C@H]1COC(=O)N1Cc1nnc(-c2ccccc2)o1`, `CC(C(=O)NCc1cccc(N2CC=CC2)c1)n1cccn1` (stereo unspecified) is lower in cytotoxicity at 10 µM: 0.537% for the first, -5.07% for the second.

First: Cc1nc(NCCC23CCCN2CCC3)cc(C2CCNCC2)n1
Second: CCn1cnnc1C1CCN(C(=O)COc2ccc(Cl)cc2)CC1
The cytotoxicity at 10 µM of the first is higher: 8.37% for the first, -3.39% for the second.

Going from `O=C(CCc1ccc(=O)[nH]n1)N1CCCC(COc2ccc(F)cc2)C1` (stereo unspecified) to `O=C(c1ccccn1)N1C[C@H]2CC[C@@H](C1)N(C(=O)CCC1CCCC1)C2`, the cytotoxicity at 10 µM rises from 1.9% to 3.07%.

First: Cc1nn(C)c(C)c1C1CCCN1C(=O)CCNS(C)(=O)=O (stereo unspecified)
Second: Cc1nn(C)c(Cl)c1C1CCCN1C(=O)CCNc1ncccn1 (stereo unspecified)
The cytotoxicity at 10 µM of the first is lower: -26% for the first, -7.42% for the second.

Going from `CCS(=O)(=O)N1CCN(C(=O)c2cnc3[nH]nc(C)c3c2)CC1` to `Cc1ccccc1C(=O)N1CCC2(CCCN2CCN(C)C)CC1`, the cytotoxicity at 10 µM rises from -5.68% to 3.56%.

First: CC(C)c1noc(C(C)N2CCN(Cc3noc(C(C)(C)C)n3)CC2)n1 (stereo unspecified)
Second: COC1COC2(CCN(c3ccc(C#N)cc3)CC2)C1 (stereo unspecified)
The cytotoxicity at 10 µM of the first is higher: -14.6% for the first, -79.6% for the second.
